As a reminder, the pIC50 is the negative decadic logarithm of the IC50, by convention in mol/L. By pKi is commonly meant the negative decadic logarithm of the Ki, by convention in mol/L. Low readings indicate a high Ki, high ones a low Ki. As usually defined, the ED50 is the dose that gives a 50% effect, or the effect in half of the subjects. The term half-life denotes the time in which the quantity being followed falls by half.

The target in series [1] is Delta-type opioid receptor (Mus musculus, UniProt P32300). The experiment in a line: Agonist activity at delta opioid receptor in mouse vas deferens. The method, boiled down: (§1)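 Binding used rat brain membrane preparations, with MOR labelled by [3H]DAMGO and DOR by [3H]DSLET and read as displacement. Functional MOR activity was measured in isolated guinea pig ileum and DOR activity in isolated mouse vas deferens. Values are means of 3–4 experiments.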
Sequence of Delta-type opioid receptor (Mus musculus, UniProt P32300) (P32300 whole entry): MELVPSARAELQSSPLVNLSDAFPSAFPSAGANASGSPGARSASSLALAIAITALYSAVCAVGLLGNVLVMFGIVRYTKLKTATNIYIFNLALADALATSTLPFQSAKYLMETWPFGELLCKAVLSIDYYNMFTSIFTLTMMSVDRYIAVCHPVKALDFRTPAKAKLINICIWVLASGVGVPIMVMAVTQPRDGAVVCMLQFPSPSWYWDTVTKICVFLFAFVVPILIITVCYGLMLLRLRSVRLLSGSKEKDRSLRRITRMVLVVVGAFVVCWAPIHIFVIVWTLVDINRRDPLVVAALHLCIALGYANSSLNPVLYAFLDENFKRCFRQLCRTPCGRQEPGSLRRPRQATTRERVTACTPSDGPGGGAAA

The target of series [2] is Mu-type opioid receptor (Cavia porcellus, UniProt P97266). Put plainly: Agonist activity at mu opioid receptor in guinea pig ileum. In kind it is tissue-based. The procedure, abridged:
as §1

Series [3] deals with Mu-type opioid receptor (Rattus norvegicus, UniProt P33535). Put plainly: Displacement of [3H]DAMGO from mu opioid receptor in rat brain membranes. In kind it is cell membranes, Membrane. The procedure, abridged: as §1
Sequence of Mu-type opioid receptor (Rattus norvegicus, UniProt P33535) (P33535 whole entry): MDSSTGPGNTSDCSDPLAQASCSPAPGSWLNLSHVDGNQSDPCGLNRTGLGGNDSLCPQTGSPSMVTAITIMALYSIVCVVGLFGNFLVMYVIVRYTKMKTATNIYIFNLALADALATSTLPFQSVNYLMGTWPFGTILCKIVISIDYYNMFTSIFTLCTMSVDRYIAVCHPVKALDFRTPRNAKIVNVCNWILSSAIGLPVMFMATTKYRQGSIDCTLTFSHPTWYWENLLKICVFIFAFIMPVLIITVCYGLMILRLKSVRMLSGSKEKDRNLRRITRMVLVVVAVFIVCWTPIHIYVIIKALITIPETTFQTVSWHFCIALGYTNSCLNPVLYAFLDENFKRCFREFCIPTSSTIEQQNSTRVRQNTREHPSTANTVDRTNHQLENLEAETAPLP
Background: In a radioligand displacement assay an active substance lowers the binding of a labelled ligand.

Series [4] addresses Delta-type opioid receptor (Rattus norvegicus, UniProt P33533). Put plainly: Displacement of [3H]DSLET from delta opioid receptor in rat brain membranes. In kind it is cell membranes, Membrane. The method, boiled down: as §1
Series [5] concerns Mus musculus. The experiment in a line: Antinociceptive activity in C57Bl6 mouse assessed as time of peak effect of tail flick latency at 0.5 mg/kg, iv by tail-flick assay. In kind it is functional. The procedure, abridged:
(§2)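 C57Bl6 mice (23–25 g) were dosed intravenously at 0.5 mg/kg. Spinal antinociception was measured by tail-flick latency and expressed as %MPE. The response was tracked over time up to 180 min post-dose to find the time of peak effect.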
(In general: Hot-plate and tail-flick tests time the reaction to a heat stimulus.)

Series [6] relates to Mus musculus. Put plainly: Antinociceptive activity in C57Bl6 mouse at 0.5 mg/kg, iv by hot plate test. In kind it is functional, organism-based. Also on record: dose 0.5 mg/kg. As to conditions: TDE = time-dependent effect. The method, boiled down: (§3)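 C57Bl6 mice (23–25 g body weight) received a single intravenous dose of 0.5 mg/kg. Supraspinal antinociception was measured by hot plate and expressed as %MPE. Readings were followed over time up to 180 min after dosing to give the time course and the time of peak effect.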

The subject of series [7] is Mus musculus. The experiment in a line: Antinociceptive activity in iv dosed C57Bl6 mouse after 5 to 180 mins by hot plate test. The series is classed as functional. The method, boiled down:
(§4)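 Intravenous dosing in C57Bl6 mice (23–25 g), with antinociception monitored up to 180 min by hot plate (supraspinal) or tail-flick (spinal) and expressed as %MPE. ED50 in mg/kg came from standard nonlinear regression of the log dose–response curve.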

The next series deals with Plasma. The experiment in a line: Drug degradation in human plasma up to 20 hrs. In kind it is ADME, cell-free.
Series [8] deals with Mus musculus. Put plainly: Antinociceptive activity in C57Bl6 mouse assessed as maximum possible effect of tail flick latency at 0.5 mg/kg, iv after 180 mins by tail-flick assay. In kind it is functional. The procedure, abridged: as §2
In series [9] the test system is Mus musculus. The experiment in a line: Antinociceptive activity in C57Bl6 mouse assessed as maximum possible effect at 0.5 mg/kg, iv after 180 mins by hot plate test. In kind it is functional. The procedure, abridged:
as §3

The subject of series [10] is Mus musculus. Put plainly: Antinociceptive activity in iv dosed C57Bl6 mouse assessed as tail flick latency after 5 to 180 mins by tail-flick assay. The series is classed as functional. The method, boiled down:
as §4

Series [11] relates to Mus musculus. Put plainly: Antinociceptive activity in C57Bl6 mouse assessed as tail flick latency at 0.5 mg/kg, iv by tail-flick assay. The series is classed as functional, organism-based. Also on record: dose 0.5 mg/kg. The following applies: TDE = time-dependent effect. The method, boiled down: as §2
The nature of series [12]: Half life in human plasma. In kind it is ADME, cell-free.
Series [13] is described as follows: Half life in rat brain homogenates. The series is classed as ADME, tissue-based. As to conditions: brain homogenate.
Series [14] has as its system Mus musculus. The experiment in a line: Antinociceptive activity in C57Bl6 mouse assessed as time of peak effect at 0.5 mg/kg, iv by hot plate test. The series is classed as functional. The procedure, abridged: as §3

Molecules are shown by their SMILES. pIC50, pKi: −log10 of the molar value. Where a SMILES comes first, the peptide text is derived from it. [ ]: non-standard residue; d: D form. The star is where a group is joined. X1 = OC[C@H]1O[C@@H](n2cc(C*)nn2)[C@H](O)[C@@H](O)[C@H]1O; Dmt = Cc1cc(O)cc(C)c1C[C@H](N)C(=O)O

Sequence of Mu-type opioid receptor (Cavia porcellus, UniProt P97266) (P97266 whole entry): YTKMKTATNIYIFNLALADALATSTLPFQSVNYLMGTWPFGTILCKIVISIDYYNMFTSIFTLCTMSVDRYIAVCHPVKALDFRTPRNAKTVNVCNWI
Sequence of Delta-type opioid receptor (Rattus norvegicus, UniProt P33533) (P33533 whole entry): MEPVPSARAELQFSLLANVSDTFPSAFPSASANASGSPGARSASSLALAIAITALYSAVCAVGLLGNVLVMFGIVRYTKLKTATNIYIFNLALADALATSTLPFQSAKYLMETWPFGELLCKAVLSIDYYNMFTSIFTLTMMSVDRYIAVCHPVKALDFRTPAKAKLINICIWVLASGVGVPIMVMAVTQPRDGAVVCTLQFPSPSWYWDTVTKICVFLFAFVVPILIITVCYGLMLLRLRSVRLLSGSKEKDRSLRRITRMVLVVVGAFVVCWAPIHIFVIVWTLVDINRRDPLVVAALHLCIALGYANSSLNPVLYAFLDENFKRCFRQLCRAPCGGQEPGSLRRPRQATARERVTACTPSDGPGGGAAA

For the molecule `Cc1cc(O)cc(C)c1C[C@H](N)C(=O)N[C@H](CCCNC(=N)N)C(=O)N[C@@H](Cc1ccccc1)C(=O)N[C@@H](COCc1cn([C@@H]2O[C@H](CO)[C@H](O)[C@H](O)[C@H]2O)nn1)C(N)=O` (H-[Dmt][dR]FS(X1)-NH2), the pIC50 was 8.31 in [1] and 9.46 on Mu-type opioid receptor [2]. Also, the pKi at Mu-type opioid receptor [3] was 9.95; in series [4], 8.20.
The matching figures for `Cc1cc(O)cc(C)c1C[C@H](N)C(=O)N[C@H](CCCNC(=N)N)C(=O)N[C@@H](Cc1ccccc1)C(=O)N[C@@H](Cc1ccc(OCc2cn([C@@H]3O[C@H](CO)[C@H](O)[C@H](O)[C@H]3O)nn2)cc1)C(N)=O` (H-[Dmt][dR]FY(X1)-NH2): 8.22, 8.64, 9.54 and 7.65.
In the case of `Cc1cc(O)cc(C)c1C[C@H](N)C(=O)N[C@H](CCCNC(=N)N)C(=O)N[C@@H](Cc1ccccc1)C(=O)N[C@@H](Cc1cn([C@@H]2O[C@H](CO)[C@@H](O)[C@H](O)[C@H]2O)nn1)C(N)=O`, the Time in the series on Mus musculus [5] is recorded as 60 min. Besides, the pIC50 in [1] was 8.56; at Mu-type opioid receptor [2], 8.84. For the same molecule, the Activity result with Mus musculus [6] is “tde”; in the series with Mus musculus [7] it was “Dose-dependent effect”; in the series on Mus musculus [10] it was “Dose-dependent effect”; with Mus musculus [11], “tde”. The ED50 with Mus musculus [7] was determined as 0.31 mg/kg; in the series on Mus musculus [10] it was 0.34 mg/kg. Further, in the series with Plasma, the Stability result is on record as “Stable”. Further, the MPE with Mus musculus [8] and with Mus musculus [9] was 40% throughout. Moreover, the pKi at Mu-type opioid receptor [3] is 9.69; in series [4], 7.92.
For the molecule `Cc1cc(O)cc(C)c1C[C@H](N)C(=O)N[C@H](CCCNC(=N)N)C(=O)N[C@@H](Cc1ccccc1)C(=O)N[C@@H](CCCCN)C(N)=O`, in the series on Mus musculus [5], the Time amounted to 60 min. Further, the Activity result in the series with Mus musculus [6] is “tde”; in the series with Mus musculus [7], “Dose-dependent effect”; in the series on Mus musculus [10] it was “Dose-dependent effect”; with Mus musculus [11] it was “tde”. Further, the median effective dose (ED50) worked out at 0.25 mg/kg with Mus musculus [7] and 0.17 mg/kg with Mus musculus [10]. The MPE in the series with Mus musculus [8] and in the series on Mus musculus [9] was 40% throughout.
On to `Cc1cc(O)cc(C)c1C[C@H](N)C(=O)N1CCC[C@H]1C(=O)N[C@@H](Cc1ccccc1)C(=O)N[C@@H](Cc1ccccc1)C(N)=O`, for which the half-life in [12] came out at 53 min; in series [13] it was 39.5 min.
On Mu-type opioid receptor [2], `NCCCC[C@H](NC(=O)[C@H](Cc1ccccc1)NC(=O)[C@@H](CCCN=C(N)N)NC(=O)[C@@H](N)Cc1ccc(O)cc1)C(N)=O` gave a pIC50 of 6.60.
Consider `Cc1cc(O)cc(C)c1C[C@H](N)C(=O)N[C@H](CCCNC(=N)N)C(=O)N[C@@H](Cc1ccccc1)C(=O)N[C@@H](Cc1cn([C@@H]2O[C@H](CO)[C@H](O)[C@H](O)[C@H]2O)nn1)C(N)=O`, for which the Time with Mus musculus [5] and in the series on Mus musculus [14] was 60 min each time. In addition, the pIC50 in [1] was 8.70; at Mu-type opioid receptor [2] it was 9.18. The Activity entry is “tde” with Mus musculus [6], “Dose-dependent effect” in the series with Mus musculus [7], “Dose-dependent effect” in the series on Mus musculus [10] and “tde” in the series on Mus musculus [11]. Moreover, the ED50 in the series with Mus musculus [7] came to 0.4 mg/kg; with Mus musculus [10] it was 0.27 mg/kg. For the same molecule, the Stability entry in the series with Plasma was “Stable”. Further, the MPE with Mus musculus [8] and in the series with Mus musculus [9] was 40% each time. For the same molecule, the values for the negative-log Ki (pKi) (on Mu-type opioid receptor [3]; in [4]) were 9.65 and 7.81, respectively.
Consider `N=C(N)NCCC[C@@H](NC(=O)[C@@H](N)Cc1ccc(OCc2cn([C@@H]3O[C@H](CO)[C@H](O)[C@H](O)[C@H]3O)nn2)cc1)C(=O)N[C@@H](Cc1ccccc1)C(=O)N[C@@H](CCCCN)C(N)=O`, for which the pIC50 in series [1] was 5.70; on Mu-type opioid receptor [2], 5.93. Besides, the negative-log Ki (pKi) at Mu-type opioid receptor [3] was 7.42; in [4], less than 5.30.
